According to the EternaBench riboswitch data:

System: MS2 coat protein
Experiment: apparent Kd, MS2 coat protein; higher = weaker binding; RNA-MaP array; FMN 200 µM where present
Method in brief: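 SNAP-549-labelled MS2 coat protein, doubled from 0.7 or 1.5 nM to 3 µM, was titrated over designs transcribed by stalled E. coli RNA polymerase on Illumina sequencing-chip clusters. Titrations were run without and then with constant ligand in 100 mM Tris-HCl pH 7.5, 80 mM KCl, 4 mM MgCl2, BSA, DTT, yeast tRNA and Tween-20. The apparent Kd is the median of filtered per-cluster fits to green signal normalised to red-channel RNA signal and control-cluster median Fmax.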

[1] = designed as: OFF switch for flavin mononucleotide, no ligand
[2] = ligand present: flavin mononucleotide, designed as: OFF switch for flavin mononucleotide
[3] = designed as: ON switch for flavin mononucleotide, no ligand
[4] = ligand present: flavin mononucleotide, designed as: ON switch for flavin mononucleotide

Sequence | apparent Kd [1] [nM] | apparent Kd [2] [nM] | apparent Kd [3] [nM] | apparent Kd [4] [nM]
AUAUCGUCAGGAUAUGCUAGUAAAUGUUUCAUUUCUUCAUAGCAGAAGGGACAUGAGGAUCACCCAUGUAAGUC | 37.6 | 39.6 |  | 
GAGUGACAUGAGGAUCACCCAUGUGAGGAUAUCGGACGGACCUAGUUAACAUCCGCCGCGAGAAGGCACAUCGG | 156 | 27 |  | 
AAAAAGUCAGGAUAUGUGAAAAAAAAAAAAAAAAAAAAAAAACAGAAGGGACAUGAGGAUCACCCAUGUAAAAA | 54.1 | 62.3 |  | 
AAGAAACAUGAGGAUCACCCAUGUCAGGAUAUGCAAAACUGACGAAAGUCAGAAGAAAGCAGAAGGGACUAGAA | 59.8 | 79.7 |  | 
GCGUAUAUAUGAUUUAUUUAACAGUCAGAAGGUGAGAAGACGACAUGAGGAUCACCCAUGUUAUUCAAGGAUAUGAUAAUGCGC |  |  | 24.9 | 11.4
CCAUAAAAGAUCCAUUUUUACAACAUGAGGAUCACCCAUGUGCAGGAUAUCGUGAAAGUAAAAUACGAGAAGGGCAAGAACUGC | 106 | 130 |  | 
AUACUGAGCGUAAAUUACCUUAACAUGAGGAUCACCCAUGUGGAGGAUAUUGACCUAGCAAAGCUCGAGAAGGCCACUGGGAUG | 17.5 | 18.1 |  | 
AAAAUGUGAGGAUAUUAGUUGUACGUCAAUAGACGUAUAAGUGAGAAGGCACAUGAGGAUCACCCAUGUUCCUG | 20.6 | 112 |  | 
CUGAUGUUAGGAUAUCAGGCUGUGCGCGAAAACGGGCGGCAUGAGAAGGAACAUGAGGAUCACCCAUGUGACGG | 47.3 | 124 |  | 
CCGGCUUAGUAGGAUAUCAGAGUCGAAAGACUCUGAGAAGGACUAACAUGAGGAUCACCCAUGUGUCCUACCGG | 15.9 | 36 |  | 
AUCAGCUCGUCAGGAUAUACGUCAAUGCGUCAGCAGUGUGGUAAGAUCACAUGAGGAUCACCCAUGUAGAAGGGACGAGCUGAU | 125 | 572 |  | 
UAUCUAUUUAUGGGAUUAGAAUAUGAGGAUAUCAUUUAUUUAUACAUGAGGAUCACCCAUGUUUCUGAGAAGGCAUAUUUAAUA |  |  | 20.3 | 6.73
CCAGGCAGUGUGAGGAUAUGCUGGUCCUUGGAUCAGCAGAAGGCACAUGAGGAUCACCCAUGUGAAGAGCUUGG | 23.9 | 115 |  | 
AUUUUAUAAUAGAAGGAGGACUUCAUGAGGAUCACCCAUGUGUUAGUACCUAGGAUAUGUAAUAACAUGAGGAUCACCCAUGUC |  |  | 49.5 | 40.3
GGUGGACAUGAGGAUCACCCAUGUGAGGAUAUCGGCUGGCUAGCGGCGGAUGGCUUCUCGAGAAGGCGCAUAGU | 80.2 | 67.5 |  | 
AAUAUGAGCUGGUCUAAACUCAAAACAUGAGGAUCACCCAUGUAGGAUAUCAGCACGAUAAGUGCUGAGAAGGACAUCCAGCUC | 16.7 | 20.5 |  | 
CGAACUAAGUAGAAGGCUGUCUUAAAAUAGGACAGAGGAUAUACAUGAGGAUCACCCAUGUACUCCUUUAAUAAGUUUGAAAUA | 5.84 | 6.48 |  | 
UUGUUAGCAGGAUAUAUCCACGACCACAUGAGGAUCACCCAUGUGGCCGCUUGAGGUUGUAUAGAAGGGCUUUGUU | 13.8 | 14.3 |  | 
UUAUGUUUUGUAGGAUAUCAUUAGUUAUGUAUUUUAAUUGAAAUUUAGAUAUGAGAAGGACAUUUACAUGAGGAUCACCCAUGU | 17.4 | 11.1 |  | 
UAUAUAUAGUAAGGAUAUGUAAUUCUUUUAUAAACAGAAGGUACUGACAUGAGGAUCACCCAUGUUUUAGUGUGGGCAUGUAGA | 66.3 | 81.9 |  | 
GCAGCAUAGUUUACUAGCUGUUACAUGAGGAUCACCCAUGUUCAGGAUAUGGUCUGGAUUACAGGCCAGAAGGGAACAAGCUGC | 14.8 | 12 |  | 
AAGCUCUGUGAGAAGGCGCCCUUUGCGGUUGGGCGAGGAUAUCACAUGAGGAUCACCCAUGUCGGUGCAUCAGACAGCGUAUAA | 215 | 40.3 |  | 
AAAGACAGAGGAUAUACAUGAGGAUCACCCAUGUGGCGAAAAAAAAUCCAUUUGGCAUGUAGAAGGCUGUAUGA | 144 | 128 |  | 
CACAUGGUUACAGGAUAUGUUAGGUUGCUGUUUAUUGGAUAUUAAAUUAUUACAGAAGGGUAAUACAUGAGGAUCACCCAUGUG |  |  | 129 | 29.4
GAUGCUAUCCGAGGAUAUUCAUACCGGAAACGGACAUGAGGAUCACCCAUGUGGCGAAAGCCUUGGGAGAAGGCGGAUAGCAUC |  |  | 581 | 23.4
GAAAAGGUAGGAUAUACGAAAACAAAGGGUAGAAACAAAACACAUGAGGAUCACCCAUGUAGAAGGACCAAAAG | 36.4 | 233 |  | 
GAAUAGCGAGGAUAUGCAAUGAAGAUAGUACGAUAUGGCUGACAUGAGGAUCACCCAUGUAGAAGGCGCUGAUC | 44.8 | 40 |  | 
CUUUUGUGAGGAUAUUAGUAGUAUAUAAAUAAAAUUACUACUGAGAAGGCACAUGAGGAUCACCCAUGUUCCUC | 32.7 | 124 |  | 

Sequence | apparent Kd [1] [nM] | apparent Kd [2] [nM] | apparent Kd [3] [nM] | apparent Kd [4] [nM]
CUUAAGGCAGGAUAUGCUUUUUGUGACAUGAGGAUCACCCAUGUGAUGCAGUUUGGGUGUGCAGAAGGGCCUGAGU | 364 | 172 |  | 
GCGUGGAAUACAGGAUAUGUUGUACAAUAAUCUUUGAGGCAUUGAGAUAAAACAGAAGGGUAAACAUGAGGAUCACCCAUGUAA | 24.7 | 19.6 |  | 
GGAUGACAAAGUCAUCCAUAACGAACAUGAGGAUCACCCAUGUAGGAUAUGCAACUCAAAGAGUUGCAGAAGGACAUGUGCCUU | 34.6 | 273 |  | 
CAGUGCAAUGUAGGAUAUGCUCAGGAUAACUGAGCAGAAGGACAUGAGGAUCACCCAUGUAAAAUGAAAGAUAAUAAAGCACUG | 16.6 | 49.9 |  | 
GAAGUAUCCAAUAACAUGAGGAUCACCCAUGUCAAAAGACGGGAGGAUAUUGAUCUGAAGAAGAUCAAGAAGGCCUGGUGCUAA |  |  | 19.2 | 11.1
UCCACUGCUGAGAAGGGAUACGUCUGGUUCGCAUCAGGAUAUCGAUACAGUGCAGCAUGAGGACAUGAGGAUCACCCAUGUAUC |  |  | 11 | 8.98
GUCAGUGUGGUAGGAUAUCGAAACGGUCAGUUACGAGAAGGGCUACAUGAGGAUCACCCAUGUAUCCAAGAUCGGCUUACAGCA | 5.87 | 5.92 |  | 
ACCAUUUACUAAUUGUCUAUACAUGAGGAUCACCCAUGUUAUGAGGAUAUCGUCGUGAAACACGACGAGAAGGCAUAGCAUUCG | 67.2 | 229 |  | 
GAAUAGUUGAGAGGAUAUGUAUUAUUGUAGGAUACAGAAGGUUUUAACAUGAGGAUCACCCAUGUAGGACUAUAUAUGUGAAUA |  |  | 15.2 | 13.2
CAGCGCUGUCGAGAGGAUAUGCGGUGAUGGACAUGAGGAUCACCCAUGUUAGCGAUGGCAUUACGGUAGAAGGCUCUACAGCUGC |  |  | 40.3 | 16.4
GUUAGUUAAGGAUAUACUGGGAGCUGCGGCGUCUCGCCGCAACAUGAGGAUCACCCAUGUAGAAGGUGACCAUU | 320 | 229 |  | 
UUGUUAUAUGUAGGAUAUGCGUAUUAUUAUUAUGCAGAAGGACAUGAGGAUCACCCAUGUAUGUUGUUGUUAUAUAUUAUAUAU | 22.9 | 26.2 |  | 
AGUCGGAGCAGAGGAUAUAUACAUGAGGAUCACCCAUGUAAAUGAAUAAGCUGGAAACAGCAUGUAUAGAAGGCUGCUCCGACA | 45.6 | 125 |  | 
AAAUAAAGCAGUGUAUUAAGAUCACAUGAGGAUCACCCAUGUAGAAGGCUCGAGCAAAAUGCUCGAGAGGAUAUGCAACACUGC | 5.12 | 35 |  | 
UGUGUCAUCGAGAAGGCCUCAACAUGAGGAUCACCCAUGUUGUAAUAUGGGAGGAUAUCGAUGAUACAGCUACGUUUCGUAGCG |  |  | 19.8 | 5.56
CACGGAUAGUAGAAGGGUGACAUGAGGAUCACCCAUGUACACAUGCGUAUUAAAGUAUGUGAUACACAGGAUAUACUAUCCGUG |  |  | 76.3 | 321
UGGUACUAGGGAGGAUAUGGGAAGAUACAUGAGGAUCACCCAUGUUUAAGAAUCCCGAGAGGCAACUAGAAGGCCCUAGUACCU |  |  | 8.08 | 6.96
UGUCGGAGCAGAGGAUAUUACAUGAGGAUCACCCAUGUAUGAACCAAUAGCUGGAAACAGCAAUGUAAGAAGGCUGCUCCCACA | 12 | 138 |  | 
GCACGGUAAGUGAGGAUAUACCUCUGGAUACAGAGGUAGAAGGCACAUGAGGAUCACCCAUGUCUAAGCCGUGC | 17.1 | 24.1 |  | 
AGCGCGGUCUCGCAGGAUAUCCACAAUCCUACAUGAGGAUCACCCAUGUCGCUGCAGGAUAUUAGGGAGAAGGGUGAUGCCGCGC |  |  | 34.5 | 20.7
UGUCUGAUCUAAUAACAUGAGGAUCACCCAUGUGUUCACAACUAGGAUAUCGAUUAUUAAAACGUCGAGAAGGAGUAUACAUUA | 34.5 | 43.6 |  | 
ACAAAACAUGUAGGAUAUCGAUUGCGUCGCGAUCGAGAAGGACAAGAGGGUCACCCUUGUACAUGAGGAUCACCCAUGUCAUGU | 202 | 149 |  | 
GUUUAGUGAGGAUAUGUGGCUUCGAUCGUGCGCGGUCUGCUACAGAAGGCACAUGAGGAUCACCCAUGUUUCUC | 173 | 527 |  | 
GCUAGGCAUGUCAGGAUAUGCUGUACCUUGGUACAGCAGAAGGGACAUGAGGAUCACCCAUGUGCCUAUCUAGC | 42.9 | 419 |  | 
UUGGACGUCGUAGGAUAUGUAGGAUAUUCCUACAUGAGGAUCACCCAUGUUGACAUGGAACAAGGACAGAAGGACGAUGUCCAU |  |  | 493 | 17.4
CUAAUUCAUGUAGGAUAUGCGUGGCGAAGCUAUGCAGAAGGACAUGAGGAUCACCCAUGUCUUUCCGUCUGCGUACAGACGGAA | 24.7 | 201 |  | 
GCUGCAUAGGCAGGAUAUGCAAUAAUUCGAAUAAAAUAUAACGAAUUAACAUGAGGAUCACCCAUGUAGAAGGGCCUGUGCAGC | 5.51 | 4.99 |  | 
